Measured values taken from ChEMBL document CHEMBL1136050, “Synthesis, structural evaluation, and estrogen receptor interaction of 2,3-diarylpiperazines” (J Med Chem, 2002).

Key:
[1] = target: T1, Estrogen receptor (Homo sapiens) (UniProt P03372); assay: Activation of the estrogen receptors of MCF-7-2a cells at 10e-6 M.
T1 sequence (whole entry): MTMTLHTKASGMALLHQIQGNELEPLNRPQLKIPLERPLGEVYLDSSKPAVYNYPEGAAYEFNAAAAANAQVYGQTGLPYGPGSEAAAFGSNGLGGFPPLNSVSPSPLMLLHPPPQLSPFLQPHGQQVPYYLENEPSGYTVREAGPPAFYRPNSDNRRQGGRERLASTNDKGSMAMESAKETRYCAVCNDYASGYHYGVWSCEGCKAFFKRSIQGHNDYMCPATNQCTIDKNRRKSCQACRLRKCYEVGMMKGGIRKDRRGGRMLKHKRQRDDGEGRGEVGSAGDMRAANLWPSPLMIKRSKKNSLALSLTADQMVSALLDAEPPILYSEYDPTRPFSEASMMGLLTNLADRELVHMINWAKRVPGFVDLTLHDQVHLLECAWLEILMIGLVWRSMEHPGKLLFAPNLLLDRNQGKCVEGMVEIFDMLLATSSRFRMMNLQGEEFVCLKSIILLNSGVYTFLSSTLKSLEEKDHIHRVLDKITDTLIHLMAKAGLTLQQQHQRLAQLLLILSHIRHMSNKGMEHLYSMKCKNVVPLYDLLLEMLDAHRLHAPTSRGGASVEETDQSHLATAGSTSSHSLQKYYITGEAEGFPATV
Outline: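 MCF-7-2a cells stably carrying ERE(wtc)luc, kept one week in DMEM with L-glutamine, antibiotics and dextran/charcoal-treated BCS (50 mL/L). Seeded at about 2.2 × 10^5 cells/mL in six-well plates; compound added after 24 h and cells incubated 50 h. Lysed 20 min at room temperature, luciferase luminescence read for 10 s (RLU), normalized to Bradford protein. Line value taken at 1 μM.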

[2] = system: Estrogen receptor alpha (Bos taurus); assay: Relative binding affinity to Estrogen receptor alpha in calf uterine cytosol compared to [3H]E2.; conditions: Uterus

Structure (SMILES) | Relative activation [1] | relative binding affinity (RBA) [2]
COc1ccc([C@H]2NCCN[C@H]2c2ccc(OC)cc2)cc1 | 5% | –
Oc1cc(Cl)c([C@H]2NCCN[C@H]2c2c(Cl)cc(O)cc2Cl)c(Cl)c1 | 73% | 0.05
CCN1CCN(CC)[C@@H](c2ccc(OC)cc2F)[C@H]1c1ccc(OC)cc1F | 7% | –
CCN1CCN[C@H](c2ccc(O)cc2F)[C@@H]1c1ccc(O)cc1F | 34% | 0.06
COc1ccc([C@H]2NCCN[C@H]2c2ccc(OC)cc2Cl)c(Cl)c1 | 1% | –
CCN1CCN[C@H](c2ccc(OC)cc2F)[C@@H]1c1ccc(OC)cc1F | 3% | –
COc1cc(Cl)c([C@H]2NCCN[C@H]2c2c(Cl)cc(OC)cc2Cl)c(Cl)c1 | 5% | –
CCN1CCN(CC)[C@@H](c2ccc(O)cc2F)[C@H]1c1ccc(O)cc1F | 4% | 0.03
Oc1ccc([C@H]2NCCN[C@H]2c2c(Cl)cc(O)cc2Cl)c(Cl)c1 | 20% | < 0.02
Oc1ccc(Cl)c([C@H]2NCCN[C@H]2c2c(Cl)ccc(O)c2Cl)c1Cl | 12% | < 0.02
COc1ccc([C@H]2NCCN[C@H]2c2ccc(OC)cc2F)c(F)c1 | 4% | –
CCN1CCN(CC)[C@@H](c2ccc(OC)cc2)[C@H]1c1ccc(OC)cc1 | 4% | –
CCN1CCN[C@H](c2ccc(OC)cc2Cl)[C@@H]1c1ccc(OC)cc1Cl | 4% | –
COc1ccc([C@H]2NCCN[C@H]2c2c(Cl)cc(OC)cc2Cl)c(Cl)c1 | 3% | –
Oc1ccc([C@H]2NCCN[C@H]2c2ccc(O)cc2F)c(F)c1 | 4% | < 0.02
CCN1CCN(CC)[C@@H](c2ccc(OC)cc2Cl)[C@H]1c1ccc(OC)cc1Cl | 0% | –
Oc1ccc([C@H]2NCCN[C@H]2c2ccc(O)cc2Cl)c(Cl)c1 | 7% | < 0.02
COc1ccc(Cl)c([C@H]2NCCN[C@H]2c2c(Cl)ccc(OC)c2Cl)c1Cl | 8% | –
Oc1ccc([C@H]2NCCN[C@H]2c2ccc(O)cc2)cc1 | -1% | < 0.02
CCN1CCN(CC)[C@@H](c2ccc(O)cc2Cl)[C@H]1c1ccc(O)cc1Cl | 37% | 0.17
CCN1CCN[C@H](c2ccc(O)cc2Cl)[C@@H]1c1ccc(O)cc1Cl | 74% | 0.42
CCN1CCN(CC)[C@@H](c2ccc(O)cc2)[C@H]1c1ccc(O)cc1 | 8% | < 0.02
